Assays:
[1] = target: T1, Chromodomain Y-like protein (Homo sapiens, UniProt Q9Y232); experiment: Binding affinity to recombinant human N-terminal GST-tagged CDYL (1 to 60 residues) expressed in Escherichia coli […] by SPR analysis
T1 sequence (Q9Y232 whole entry): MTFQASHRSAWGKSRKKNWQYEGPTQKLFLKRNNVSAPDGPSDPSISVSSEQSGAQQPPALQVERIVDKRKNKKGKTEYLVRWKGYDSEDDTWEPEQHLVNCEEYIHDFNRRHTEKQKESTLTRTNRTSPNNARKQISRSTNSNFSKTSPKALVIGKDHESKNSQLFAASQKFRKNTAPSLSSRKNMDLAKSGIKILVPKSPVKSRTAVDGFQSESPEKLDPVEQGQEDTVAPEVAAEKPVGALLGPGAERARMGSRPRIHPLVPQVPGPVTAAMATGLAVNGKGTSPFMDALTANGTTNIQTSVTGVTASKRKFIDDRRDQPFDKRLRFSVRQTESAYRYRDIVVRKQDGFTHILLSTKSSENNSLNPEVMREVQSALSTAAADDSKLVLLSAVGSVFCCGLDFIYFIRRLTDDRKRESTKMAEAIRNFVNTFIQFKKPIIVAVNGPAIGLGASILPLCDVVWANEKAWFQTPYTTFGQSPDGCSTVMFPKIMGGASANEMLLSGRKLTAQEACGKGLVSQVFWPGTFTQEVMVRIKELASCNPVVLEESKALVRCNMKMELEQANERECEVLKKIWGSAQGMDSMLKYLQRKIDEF
Summary of the method: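 GST-tagged chromodomain expressed in E. coli BL21 with 0.2 mM IPTG at 28 °C for 6 h. Purified on GSTrap, tag removed with PreScission protease. Amine-coupled to CM5 chip at pH 4.0–4.5 (5000–10000 RU). Compound run as a 1.5- or 2-fold series from 100 µM in PBSP with 5% DMSO, 25 °C, 30 µL/min, 60 s association and 60 s dissociation.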

[2] = target: T2, Testis-specific chromodomain protein Y 1 (Homo sapiens, UniProt Q9Y6F8); experiment: Binding affinity to recombinant human N-terminal GST-tagged CDY1 (1 to 65 residues) expressed in Escherichia coli […] by SPR analysis
T2 sequence (Q9Y6F8 whole entry): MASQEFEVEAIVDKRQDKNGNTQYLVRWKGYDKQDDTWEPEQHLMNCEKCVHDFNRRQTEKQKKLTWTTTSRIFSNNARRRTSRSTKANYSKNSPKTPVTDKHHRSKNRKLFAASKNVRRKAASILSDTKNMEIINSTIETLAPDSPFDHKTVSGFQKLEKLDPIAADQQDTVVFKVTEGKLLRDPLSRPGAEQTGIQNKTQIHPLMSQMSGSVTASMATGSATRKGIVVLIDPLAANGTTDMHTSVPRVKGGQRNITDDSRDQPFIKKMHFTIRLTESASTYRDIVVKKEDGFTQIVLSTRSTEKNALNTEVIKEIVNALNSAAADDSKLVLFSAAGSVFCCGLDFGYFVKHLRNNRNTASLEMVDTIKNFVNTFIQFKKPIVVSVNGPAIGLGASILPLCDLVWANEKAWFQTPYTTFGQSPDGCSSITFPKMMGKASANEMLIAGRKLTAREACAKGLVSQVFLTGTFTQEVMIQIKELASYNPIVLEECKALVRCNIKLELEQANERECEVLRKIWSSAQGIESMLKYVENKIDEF
Summary of the method: (§1)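 Chromodomain expressed with N-terminal GST tag in E. coli BL21 (IPTG 0.2 mM at OD600 0.6–0.8, 28 C for 6 h), GSTrap purified, tag cleaved by PreScission protease, amine-coupled to CM5 chip at pH 4.0–4.5 (5000–10000 RU). […] Mean ± SD of at least two replicates, each in duplicate.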

[3] = target: T3, Chromobox protein homolog 7 (Homo sapiens, UniProt O95931); experiment: Binding affinity to recombinant human N-terminal GST-tagged CBX7 (1 to 62 residues) expressed in Escherichia coli […] by SPR analysis; summary of the method: as §1
T3 sequence (O95931 whole entry): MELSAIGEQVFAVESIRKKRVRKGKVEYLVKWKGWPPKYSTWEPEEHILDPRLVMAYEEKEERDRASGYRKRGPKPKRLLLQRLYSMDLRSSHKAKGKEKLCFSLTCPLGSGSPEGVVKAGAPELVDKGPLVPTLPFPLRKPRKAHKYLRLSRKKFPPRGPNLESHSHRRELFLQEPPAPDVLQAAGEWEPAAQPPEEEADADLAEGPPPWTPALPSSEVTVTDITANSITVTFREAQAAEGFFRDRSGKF

[4] = tested on: SH-SY5Y; experiment: Cytotoxicity against human SH-SY5Y cells assessed as reduction in cell viability incubated for 24 hrs by CCK8 assay
[5] = tested on: HEK-293T; experiment: Cytotoxicity against human HEK293T cells assessed as reduction in cell viability incubated for 24 hrs by CCK8 assay

| SMILES | Kd [1] | Kd [2] | Kd [3] | IC50 [4] | IC50 [5] |
| --- | --- | --- | --- | --- | --- |
| O=C(Cn1c(=O)oc2ccc([N+](=O)[O-])cc21)N1CCC(N2CCCC2)CC1 | 16.8 µM | 55.8 µM |  |  |  |
| C=CCN1C(=O)C(O)(CC(=O)c2ccc3ccccc3c2)c2ccccc21 (configuration not stated) | 31.7 µM | 24.5 µM |  |  |  |
| O=C(Cn1c(=O)oc2ccccc21)Nc1cccc2ccccc12 | 29 µM | 0.8 µM | > 200 µM |  |  |
| CCN(CC)CCOC(=O)CCc1cccc2ccccc12 | 60.8 µM |  |  |  |  |
| CC(C)N1C(=O)C(O)(CC(=O)c2ccco2)c2ccccc21 (configuration not stated) | 13.1 µM | 61.6 µM | 41.1 µM |  |  |
| COc1cccc(C(=O)Cn2cnc3ccccc32)c1 | 10.1 µM | 4 µM |  |  |  |
| CCN(CC)C1CCN(C(=O)Cn2c(=O)oc3ccccc32)CC1 | 5.8 µM |  | 46.6 µM |  |  |
| CCCN1C(=O)C(O)(CC(=O)c2ccc3c(c2)CCCC3)c2ccccc21 (configuration not stated) | 50.5 µM | 89.5 µM | 7.2 µM |  |  |
| O=C(CN1C(=O)COc2ccccc21)c1c[nH]c2ccccc12 | 59.8 µM | 109 µM | 37.1 µM |  |  |
| O=C(Cn1c(=O)oc2ccccc21)Nc1ccc2ccccc2c1 | 18.9 µM | 20.4 µM | 19.6 µM |  |  |
| O=C(Cn1c(=O)oc2ccccc21)N1CCC(N2CCCCC2)CC1 | 11.8 µM | 51.1 µM | 13.5 µM |  |  |
| COc1ccc(C(=O)Cn2c(=O)oc3ccc(F)cc32)cc1OC | 20.5 µM | 4.4 µM | 28.8 µM |  |  |
| COc1ccc2oc(=O)n(CC(=O)c3c[nH]c4ccccc34)c2c1 | 7.2 µM | 36.4 µM | 20.3 µM |  |  |
| COCCCNC(=O)Cc1c(C)c2c(O)cc(C)cc2oc1=O | 26 µM |  |  |  |  |
| COc1ccc2oc(=O)n(CC(=O)c3ccc4ccccc4c3)c2c1 | 1.5 µM | 1.5 µM | 59.5 µM |  |  |
| COc1cccc(C(=O)/C=C2\C(=O)Nc3ccc(Cl)cc32)c1 | 15.4 µM | 10.3 µM |  | 21.5 µM | 16.6 µM |
| N#Cc1ccc2oc(=O)n(CC(=O)c3ccc4ccccc4c3)c2c1 | 101 µM | 71.5 µM |  |  |  |
| CN(C)c1ccc(C(=O)Cn2c(=O)oc3ccccc32)cc1 | 11.9 µM |  | 36.5 µM |  |  |
| COc1cccc(C(=O)Cn2c(=O)[nH]c3ccc(Cl)cc32)c1 | 14.8 µM | 70.4 µM | 28.9 µM | > 200 µM | > 200 µM |
| N#Cc1ccc2oc(=O)n(CC(=O)c3c[nH]c4ccccc34)c2c1 | 96.7 µM | 4.6 µM | 46.9 µM |  |  |
| C[C@@H](CN1CCCC1)OC(=O)c1ccc(Cl)cc1Cl | 271 µM |  |  |  |  |
| CN1C(=O)C(O)(CC(=O)c2ccc3ccccc3c2)c2ccccc21 (configuration not stated) | 19.4 µM | 28.9 µM | 5.1 µM |  |  |
| O=C(Cn1c(=O)sc2cc([N+](=O)[O-])ccc21)c1ccc2ccccc2c1 | 26.8 µM | 123 µM |  |  |  |
| CCCN1C(=O)C(O)(CC(=O)c2cc(Br)c(Br)o2)c2cc(Cl)ccc21 (configuration not stated) | 15.4 µM |  | 16 µM |  |  |
| Nc1ccc2c(c1)sc(=O)n2CC(=O)c1c[nH]c2ccccc12 | 3.5 µM | 51.1 µM | 6.5 µM |  |  |
| O=C(Cn1c(=O)oc2ccccc21)N1CCC(N2CCOCC2)CC1 | 25.9 µM | 21 µM | 5.6 µM |  |  |
| COc1cccc(C(=O)CN2C(=O)COc3ccccc32)c1 | 13 µM | 11.3 µM | 53 µM |  |  |
| COc1cccc(C(=O)Cn2c(=O)oc3ccc(OC)cc32)c1 | 7.7 µM | 15.6 µM | 17.2 µM |  |  |

| SMILES | Kd [1] | Kd [2] | Kd [3] | IC50 [4] | IC50 [5] |
| --- | --- | --- | --- | --- | --- |
| COc1cccc(C(=O)Cn2c(=O)oc3ccccc32)c1 | 4.9 µM | 5.8 µM |  |  |  |
| COc1ccc2oc(=O)n(CC(=O)c3ccc(OC)c(OC)c3)c2c1 | 5.5 µM | 11.3 µM | 3.9 µM |  |  |
| COc1cccc(C(=O)Cn2c(=O)oc3ccc(C#N)cc32)c1 |  | 42.1 µM | 19.6 µM |  |  |
| CCN(CC)C1CCN(C(=O)Cn2c(=O)oc3ccc(F)cc32)CC1 | 2.8 µM | 4.5 µM | 2.8 µM |  |  |
| O=C(Cn1c(=O)oc2ccccc21)c1c[nH]c2ccccc12 | 1.9 µM | 21 µM | 9.3 µM |  |  |
| COc1ccc(C(=O)Cn2c(=O)oc3ccccc32)cc1OC | 14.6 µM | 23.8 µM | 48.5 µM |  |  |
| O=C(CN1C(=O)COc2ccccc21)c1ccc2ccccc2c1 | 52.5 µM | 39.6 µM | 26.5 µM |  |  |
| O=C(Cn1c(=O)oc2ccc(F)cc21)c1c[nH]c2ccccc12 | 5.1 µM | 23.7 µM | 9.8 µM |  |  |
| CC(C)N1C(=O)[C@@](O)(CC(=O)c2cccc3ccccc23)c2ccccc21 | 55.3 µM |  |  |  |  |
| COc1cccc(C(=O)CC2C(=O)Nc3ccc(Cl)cc32)c1 (racemic) | 1.2 µM | > 200 µM |  | 43.4 µM | 36.9 µM |
| Nc1ccc2c(c1)sc(=O)n2CC(=O)c1ccc2ccccc2c1 | 4.9 µM |  | > 200 µM |  |  |
| O=C(Cn1c(=O)sc2cc([N+](=O)[O-])ccc21)c1c[nH]c2ccccc12 | 71.7 µM | 14.4 µM | 8.8 µM |  |  |
| COc1ccc2oc(=O)n(CC(=O)c3ccc(N(C)C)cc3)c2c1 | 15.5 µM | 2.7 µM | 6.1 µM |  |  |
| CN(C)C1CCN(C(=O)Cn2c(=O)oc3ccccc32)CC1 | 9.5 µM | 33.6 µM |  |  |  |
| CN1CCc2c(sc3c2C(=O)N[C@@H](/C=C\c2ccccc2)N3)C1 | 55.6 µM |  |  |  |  |
| CCCN1C(=O)C(O)(CC(=O)c2cccc3ccccc23)c2ccccc21 (configuration not stated) | 23 µM | 21.1 µM | 20.4 µM |  |  |
| CN(C)c1ccc(C(=O)Cn2c(=O)oc3ccc(F)cc32)cc1 | 90.1 µM | 34.6 µM | 78.1 µM |  |  |
| COc1cccc(C(=O)Cn2c(=O)oc3ccc(F)cc32)c1 | 6.2 µM |  | 3.4 µM |  |  |
| COc1ccccc1[C@@H]1NC(=O)c2c(sc3c2CCN(C)C3)N1 | 53.2 µM |  |  |  |  |
| CCCCN1C(=O)C(O)(CC(=O)c2cccc(OC)c2)c2ccccc21 (configuration not stated) | 100 µM | 17.2 µM | 8.8 µM |  |  |
| O=C(Cn1c(=O)oc2ccccc21)c1cccc2ccccc12 | 3 µM | 6.5 µM | 29.9 µM |  |  |
| COc1cccc(NC(=O)Cn2c(=O)oc3ccccc32)c1 | 7.3 µM | 1 µM | 14.8 µM |  |  |
| CN1C(=O)C(O)(CC(=O)c2cccc3ccccc23)c2ccccc21 (configuration not stated) | 128 µM | 24.7 µM | 2.4 µM |  |  |
| CCCC(=O)Nc1ccc(Cl)c(NC(=O)COc2ccccc2OC)c1 | 14.2 µM |  |  |  |  |
| O=C(Cn1c(=O)oc2cc(Br)ccc21)c1ccc2ccccc2c1 | 29 µM | 1.7 µM | 29.7 µM |  |  |
| O=C(Cn1c(=O)oc2ccc(F)cc21)c1ccc2ccccc2c1 | 20.1 µM | 210 µM | 40.2 µM |  |  |
| O=C(Cn1c(=O)oc2ccc(Br)cc21)c1ccc2ccccc2c1 | 5.8 µM | 14.8 µM | 9.5 µM |  |  |

— ChEMBL document CHEMBL4359913, “Identification and characterization of benzo[d]oxazol-2(3H)-one derivatives as the first potent and selective small-molecule inhibitors of chromodomain protein CDYL” (Eur J Med Chem, 2019)
